Compound activity from PubChem.
An excerpt weighted towards active compounds, which were near 12% of everything screened.
ABCB1 block = human ABCB1 inhibition, ABCG2 as counter-screen; 190,000 compounds, 0.067% hits; inhibition, % at 6.6 µM; CCRF-Adr cells, JC-1 efflux, flow cytometry; AID 1326; P08183; in the data active means inhibition above about 40%;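 further: 0% = vehicle and 100% = reference inhibitor; higher value means more JC-1 retained so stronger ABCB1 efflux block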
RAM network inh = yeast RAM network inhibition; S. cerevisiae dse1pr::URA3 reporter, 5-FOA growth OD615, 2 d; analog-sensitive cbk1-as2 kinase mutant strain; inhibition, % at 50 µM; 190,000 compounds, 1.8% hits;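 active means inhibition above a set limit, 3 SD over mean compound inhibition, cut at about 8.4% in these data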;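 further: 0% = DMSO-only wells with no growth and 100% = 10 µM 1-NA-PP1 full growth; inhibition rescues growth on 5-FOA so higher OD means more RAM inhibition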
L major viab = inhibitors of Leishmania major promastigote growth; Leishmania major promastigotes, resazurin fluorescence viability; inhibition, % at 10 µM; 200,000 compounds, 9% hits; AID 1063; in the data active means inhibition above about 50%;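 further: promastigotes grown with compound for 44 hours at 28 °C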
ABCG2 inh = human ABCG2 inhibition, ABCB1 as counter-screen. Q9UNQ0. IgMXP3 cells, JC-1 efflux, flow cytometry. inhibition, % at 6.6 µM. 190,000 compounds, 0.1% hits. AID 1325;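 active means inhibition above 80%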;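 further: 0% = DMSO and 100% = nicardipine control wells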
Target sequence (Q9UNQ0 whole entry, looked up): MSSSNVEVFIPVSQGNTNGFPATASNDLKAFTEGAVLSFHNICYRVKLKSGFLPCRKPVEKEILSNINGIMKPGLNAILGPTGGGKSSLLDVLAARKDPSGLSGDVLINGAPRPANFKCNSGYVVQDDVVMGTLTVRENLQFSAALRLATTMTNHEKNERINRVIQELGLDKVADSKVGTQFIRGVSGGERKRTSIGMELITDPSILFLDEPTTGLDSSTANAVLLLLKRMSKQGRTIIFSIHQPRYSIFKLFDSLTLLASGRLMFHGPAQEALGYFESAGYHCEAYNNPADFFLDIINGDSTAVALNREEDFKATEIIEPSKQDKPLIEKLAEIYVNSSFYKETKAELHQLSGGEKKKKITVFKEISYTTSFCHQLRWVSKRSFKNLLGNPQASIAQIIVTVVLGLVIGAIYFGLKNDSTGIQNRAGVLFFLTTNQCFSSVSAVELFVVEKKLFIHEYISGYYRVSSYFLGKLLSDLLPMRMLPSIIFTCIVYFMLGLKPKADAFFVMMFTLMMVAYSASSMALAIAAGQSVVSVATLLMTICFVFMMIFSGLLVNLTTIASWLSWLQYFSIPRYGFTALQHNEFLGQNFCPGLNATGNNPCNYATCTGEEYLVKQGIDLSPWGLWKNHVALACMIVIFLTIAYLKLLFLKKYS
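test system = two drug-resistant human cell lines, ABCG2 and ABCB1 | amount = 3 million cells/mL final, two lines in 1:1 ratio | reagent = JC-1 transporter substrate | doses = one concentration, 6.6 µM final | incubation = 10 min at 25 °C | signal = flow cytometric JC-1 green MFI at 530 nm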
WT yeast gro inh = growth inhibition of WT yeast, mitochondrial fusion screen | 190,000 compounds, 2.1% hits | inhibition, % at 10 µM | AID 1362 | mitochondrial fusion phenotypic screen, WT strain; in the data active means inhibition above about 58%; tested in S. cerevisiae
The depositor's hits bear a star; x = no result given.

SMILES | ABCB1 block | RAM network inh | L major viab | ABCG2 inh | WT yeast gro inh
CCOC(=O)c1ccc(NC(=O)CN2CCN(c3ccccc3)CC2)cc1 | 1 | 1 | 92* | 5 | -2
CN(C)S(=O)(=O)c1ccc(C(=O)NCCN2C(=O)S/C(=C\c3cccnc3)C2=O)cc1 | 0 | 0 | 12 | 3 | -4
CC(C)c1ccc(OCC(O)CN2CCN(c3ccccc3)CC2)cc1 (centres undefined) | 1 | 2 | 87* | 2 | 0
Cc1ccc2c(Cl)cc(Cl)c(OCC(=O)Nc3cccc(S(=O)(=O)N(C)C)c3)c2n1 | 0 | 2 | -5 | -2 | 10
O=C1CN(C(=S)NC(=O)c2ccc(-c3ccccc3)cc2)CCN1 | 0 | 4 | -8 | 4 | 1
CN(C)CC(O)COc1ccc(-c2ccc(C#N)cc2)cc1 (centres undefined) | 0 | -1 | 98* | 4 | 14
CCN(CC)c1ccc(/C=N/NC(=O)Nc2nonc2N)cc1 | 0 | 0 | -3 | 0 | -2
Cc1cccc(C)c1NC(=S)N(Cc1ccccc1)Cc1cccnc1 | 1 | 1 | 89* | 3 | -3
COc1cc(OC)cc(C(=O)N2CCC(n3c(C)nc4cc(F)ccc43)CC2)c1 | 2 | 0 | 8 | 5 | 69*
CC1=CN2C(=N)/C(=C/c3ccc([N+](=O)[O-])o3)C(=O)N=C2S1 | 5 | 4 | 9 | -14 | 86*
Cc1ccc(Cn2cnc3ccccc32)cc1C | 1 | 0 | 15 | 7 | -1
CSC1=NC(=O)/C(=C\c2cccc3ccccc23)S1 | 0 | 4 | -7 | 0 | -7
Cc1cc(C)c(S(=O)(=O)N2CCCCC2C(=O)O)c(C)c1 (centres undefined) | 0 | 0 | -3 | -2 | -12
CC1(C)SC(=S)N(Cc2ccc3c(c2)OCO3)C1N(O)C(=O)NC1CCCCC1 (centres undefined) | 3 | 4 | 82* | 4 | 10
S=c1[nH]c(-c2ccccc2)cn1/N=C/c1ccccc1Br | -2 | 6 | 22 | -10 | 68*
Cc1onc(-c2ccccc2)c1C(=O)N1CCCc2ccccc21 | 1 | 1 | 98* | 5 | -4
CN(CC(O)Cn1cnc2c1c(=O)n(C)c(=O)n2C)c1ccccc1 (centres undefined) | 0 | 2 | -5 | 5 | -13
COc1ccc(C(=O)c2ccc(N3CCOCC3)c([N+](=O)[O-])c2)cc1 | 1 | 2 | 8 | 16 | 31
CN(C)c1nc(N(C)C)nc(N(C#N)CN2C(=O)c3ccccc3C2=O)n1 | 1 | 2 | -5 | 20 | -3
CC(=O)Nc1cccc2c1C(=O)N(c1ccccc1OC(C)=O)C2=O | 0 | 2 | -5 | 1 | 4
O=C(/C=C/c1ccccc1)NCCN1CCOCC1 | 1 | 0 | 63* | 18 | -9
O=C1C=C(Nc2ccccc2)C(=O)c2ccccc21 | 1 | 1 | 100* | 5 | 64*
Cc1cc(C)c(OCCN(C)C)c(Cl)c1 | 1 | 1 | 1 | 10 | 19
Cc1c2cnn(-c3ccccc3)c(=O)c2c(C)n1CCCC(=O)N1CCN(c2ncccn2)CC1 | 1 | 1 | -7 | 3 | 26
COc1ccc(-c2csc3ncnc(NCCN4CCOCC4)c23)cc1 | 1 | 5 | -1 | 3 | 13
SMILES | ABCB1 block | RAM network inh | L major viab | ABCG2 inh | WT yeast gro inh
CC(=O)NCCNC(=O)CNC(=O)c1ccc(Cl)cc1 | 0 | 3 | -6 | 0 | -16
O=S(=O)(c1ccccc1)N1CCN=C1SCc1ccccc1 | 0 | -1 | 35 | 2 | 6
Cc1ccc(-n2c3nc(=O)[nH]c(=O)c-3cc3cc([N+](=O)[O-])ccc32)cc1C | 0 | 9.4* | 94* | 1 | 9
N#CC(c1ccc(Cl)cc1)(c1ncc(C(F)(F)F)cc1Cl)N1CCOCC1 (centres undefined) | 1 | 2 | 0 | 4 | 70*
O=C(CN1CCOCC1)NN=C1CCCCCCCCCCC1 | 0 | 0 | 52* | 2 | -6
COc1ccc(NC(=O)c2oc3ccccc3c2NC(=O)COc2ccccc2OC)c(OC)c1 | -2 | 5 | -1 | -2 | 64*
Cc1ccc2cc(CN(CC3CCCO3)C(=S)NCc3ccco3)c(=O)[nH]c2c1 (centres undefined) | 0 | 2 | 26 | 0 | -11
Cn1c2c(c(=O)n(C)c1=O)C(C(F)(F)F)(C(F)(F)F)N=C(c1ccc(Cl)cc1)N2 | 1 | 0 | 100* | 10 | 26
Cc1cccc(C(=O)NCc2nnc(SCC(=O)NC(C)c3ccccc3)n2C)c1 (centres undefined) | 1 | -1 | -2 | 6 | -11
Cc1ccc(-c2noc(CSc3nnc(Cc4cccs4)n3-c3ccccc3)n2)cc1 | 1 | 3 | 8 | 2 | 31
CCN(CC)S(=O)(=O)c1ccc(OC)c(NC(=O)C2CC(=O)N(c3ccc(C)cc3)C2)c1 (centres undefined) | 0 | 3 | 11 | 2 | -16
O=C1/C(=C/c2cccnc2)Oc2cc(OS(=O)(=O)c3ccc(F)cc3)ccc21 | 1 | 1 | 14 | 5 | -9
CCC(=O)Nc1cccc(C(=O)/C=C/c2cc(Br)ccc2OC)c1 | 1 | 9.6* | 100* | 2 | 89*
c1ccc(Cc2nc(-c3ccccn3)no2)cc1 | -2 | 1 | -8 | -2 | -4
CCc1ccc(/C=N/NC(=O)c2cc(-c3ccccc3OC)nc3ccccc23)s1 | 1 | 2 | 50 | 2 | 21
COc1ccc(Cl)cc1NC(=O)NC1CCCCC1 | 0 | 3 | 100* | 6 | 8
Cc1ccc(SCC(=O)Nc2cccc(NC(=O)c3ccco3)c2)cc1 | 0 | 2 | 77* | 2 | 21
COc1ccccc1N(CC(=O)NC1CCCC1)C(=O)c1oc(C(C)(C)C)cc1C | 2 | 1 | 62* | 4 | 32
O=C1/C(=C/c2ccco2)SC(=S)N1C1CCS(=O)(=O)C1 (centres undefined) | 0 | 2 | 93* | 0 | 5
COc1ccc(NC(=O)Cn2nc(C)c([N+](=O)[O-])c2C)cn1 | 0 | 1 | -5 | 2 | 2
Nc1nc(-c2cccc(Br)c2)cs1 | 0 | -1 | -8 | 3 | 71*
Cc1cc(OCc2ccc(C(=O)NN=C3CCCC3)cc2)ccc1Cl | 0 | 0 | -6 | 0 | 71
Cc1ccnc(NS(=O)(=O)c2cnc(Cl)c(Br)c2)c1 | 0 | 0 | -7 | -3 | -8
O=[N+]([O-])c1ccc(N2CCN(Cc3ccccc3)CC2)c(S(=O)(=O)N2CCOCC2)c1 | 1 | -1 | 93* | 5 | -23
Cc1cccc(N2CCN(C(=O)CCN3C(=S)NC(C)(C)CC3C)CC2)c1C (centres undefined) | 0 | -1 | 65* | -2 | 13
Cc1ccc(NC(=O)/C=C/c2ccc3c(c2)OCO3)cc1S(=O)(=O)N1CCOCC1 | -8 | 5 | 12 | -20 | 1
CN(/N=C\c1ccc(O)c(O)c1)c1nc(-c2ccccc2)cc(-c2ccccc2)n1 | -5 | 1 | 100* | -17 | 71*
CC(C)c1nc(-c2ccccc2)c(-c2ccccc2)[nH]1 | -1 | 1 | 49 | 31 | -2
Cc1ccc(-c2cccc(C(=O)NCc3ccccc3)n2)c2ccccc12 | 2 | 10* | 6 | 28 | 41
